Screening data deposited in PubChem BioAssay by The Scripps Research Institute Molecular Screening Center.
PAFAH2 inh: PAFAH2 enzyme inhibitors, primary screen, biochemical, fluorescence polarization, human; Platelet-activating factor acetylhydrolase 2, cytoplasmic (Homo sapiens), Q99487; recombinant PAFAH2, FP-rhodamine activity probe; inhibition, % at 3.39 µM; 340,000 tested, 0.99% active;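 active = inhibition above the mean over all tested compounds plus 3 SD, cut at about 30% in these data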;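 also: inhibitors block probe labeling of enzyme so polarization drops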
PAFAH1B2 inh: PAFAH1B2 enzyme inhibitors, primary screen, biochemical, fluorescence polarization, human; inhibition, % at 3.39 µM; 340,000 tested, 1.2% active; AID 492953, 2010; Platelet-activating factor acetylhydrolase IB subunit alpha2 (Homo sapiens), P68402; recombinant PAFAH1B2, FP-rhodamine activity probe;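 active = inhibition above the mean of all tested compounds plus 3 SD, cut at about 24% in these data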
PAFAH1B3 inh: PAFAH1B3 enzyme inhibitors, primary screen, biochemical, fluorescence polarization, human; recombinant PAFAH1B3, FP-rhodamine probe; inhibition, % at 3.39 µM; 340,000 tested, 0.28% active; AID 492972, 2010;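 active = inhibition above the screen-wide average of all tested compounds plus 3 SD, cut at about 25% in these data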
Target sequence (Q15102 whole entry, looked up): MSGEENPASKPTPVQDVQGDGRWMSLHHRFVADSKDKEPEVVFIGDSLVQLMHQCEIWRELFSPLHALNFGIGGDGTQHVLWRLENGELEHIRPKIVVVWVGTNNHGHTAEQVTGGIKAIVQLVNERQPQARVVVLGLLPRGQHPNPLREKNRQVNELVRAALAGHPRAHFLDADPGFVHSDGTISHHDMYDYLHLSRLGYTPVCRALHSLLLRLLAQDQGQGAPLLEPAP
ARFGAP1 inh: inhibitors of rat ARFGAP1 GAP activity, primary screen, biochemical, fluorescence polarization, GDP tracer; ADP-ribosylation factor GTPase-activating protein 1 (Rattus norvegicus), Q62848; Arfgap1-stimulated ARF1 GTP hydrolysis, GDP FP detection; inhibition, % at 16.5 µM; 360,000 tested, 0.26% active; AID 651572, 2012;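 active = inhibition above a per-plate limit, mean inhibition of low control wells plus 3 SD, cut at about 25% in these data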
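Repeats: one replicate per compound; assay system: rat Arfgap1 catalytic domain, aa 1-136; times: enzyme reaction 120 min at 25 °C after 20 min preincubation; detection: FP of antibody-bound GDP Alexa 633 tracer, ex 620/em 688 nm; benchmarks: high control wells lacking Arfgap1, low control full reaction with DMSO; reagent: human ARF1(Δ1-17)-GTP substrate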
pPAFAH FP inh: pPAFAH enzyme inhibitors, primary screen, biochemical, fluorescence polarization, human; inhibition, % at 3.39 µM; AID 463082, 2010; Platelet-activating factor acetylhydrolase (Homo sapiens), Q13093; 330,000 tested, 1.5% active; recombinant pPAFAH, FP-rhodamine probe fluorescence polarization;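 active = inhibition above the mean inhibition across the screen plus 3 SD, cut at about 25% in these data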;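 also: inhibitors block binding of the rhodamine activity-based probe so polarization drops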
ASAP1 GAP inh: inhibitors of human ASAP1 ArfGAP activity, primary screen, biochemical, fluorescence polarization. Arf-GAP with SH3 domain, ANK repeat and PH domain-containing protein 1 (Homo sapiens), …. ASAP1-stimulated ARF1 GTP hydrolysis, GDP FP detection. inhibition, % at 16.5 µM. 360,000 tested, 0.19% active; in the data active = inhibition above about 25%
Target sequence (Q9ULH1 325-724 limits assumed): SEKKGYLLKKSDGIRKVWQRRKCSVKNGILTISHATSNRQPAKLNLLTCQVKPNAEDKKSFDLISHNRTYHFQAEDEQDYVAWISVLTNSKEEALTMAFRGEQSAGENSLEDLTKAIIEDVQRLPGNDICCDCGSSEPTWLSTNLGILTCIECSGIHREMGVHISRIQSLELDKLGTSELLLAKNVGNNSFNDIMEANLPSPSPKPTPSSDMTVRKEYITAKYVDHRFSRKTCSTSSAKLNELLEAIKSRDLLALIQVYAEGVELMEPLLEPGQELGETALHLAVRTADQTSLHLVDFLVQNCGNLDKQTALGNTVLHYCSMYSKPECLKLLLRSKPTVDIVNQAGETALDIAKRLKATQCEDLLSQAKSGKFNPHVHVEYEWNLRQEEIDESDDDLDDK
A number is an active result; . = inactive; / = not tested or not shown. Only some compounds are listed: those with a hit (about 2.7% of all), similar ones and a draw of the others.

SMILES | PAFAH2 inh | PAFAH1B2 inh | PAFAH1B3 inh | ARFGAP1 inh | pPAFAH FP inh | ASAP1 GAP inh
COc1ccccc1N(CC(=O)N(C)Cc1ccccc1)S(=O)(=O)c1cccs1 | . | . | . | . | . | .
COc1ccc(/C=C/C(=O)OCC(=O)Nc2cc(C(N)=O)cc(C(N)=O)c2)cc1 | . | . | . | . | . | .
COc1cc(CC(=O)O)ccc1O | . | . | . | . | 34.2 | .
O=C(C[C@H]1C/C=C\C[C@@H](Cc2ccc(F)cc2)C(=O)OC[C@H]2CCCN2C1=O)N[C@H](CO)Cc1ccccc1 | . | 28.5 | . | . | . | .
COC(=O)c1ccc(CC(=O)c2c(C)cc(O)cc2O)o1 | . | . | . | . | 34.1 | .
CC(=O)Nc1ccc(S(=O)(=O)N(C)CC(=O)OCC(=O)NNC(=O)c2ccccc2F)cc1 | . | . | . | . | . | .
C=CCN(Cc1ccc(Cl)s1)C(=O)c1cc(S(=O)(=O)N2CCOCC2)ccc1F | . | . | . | . | . | .
CCC1CN(C(=O)NCc2ccccc2)c2cc(C)ccc2O1 (stereo not drawn) | 70.9 | 35.8 | 49.7 | . | / | .
COc1cc2c(c(OC)c1OC)C1(CCCCC1)CC2NCC=C(C)C (stereo not drawn) | / | / | / | . | / | .
CC1(OC(=O)CCc2ccccc2)C(=O)C=C2C=C(C3CC3)OC=C2C1=O (stereo not drawn) | / | / | / | / | 33 | /
COC(=O)C1=C(C)N(Cc2cccc(C(F)(F)F)c2)C(=NCC2CC2)NC1c1ccc(F)cc1 (stereo not drawn) | / | / | / | . | / | .
C[C@H](CO)N1C[C@H](C)[C@@H](CN(C)Cc2ccc(Oc3ccccc3)cc2)Oc2cc(Br)ccc2S1(=O)=O | / | / | / | . | / | .
Cc1cccc(CC(=O)Nc2ccc(C(=O)N3CCCCC3)cc2)c1 | . | . | . | . | . | .
Cc1ccc(C)c(OCCC(=O)OCC(=O)NCc2ccc(F)cc2)c1 | . | . | . | . | 30 | .
O=C(O)c1ccc(Cl)c(S(=O)(=O)N(Cc2ccccc2)c2ccccc2)c1 | . | . | . | . | . | .
CCOC(=O)C1CCCN(C(=O)COc2ccc(S(=O)(=O)N(CC)c3ccccc3)cc2)C1 (stereo not drawn) | . | . | . | . | 33.8 | .
COC(=O)c1ccc2nc(-c3ccc(C)cc3)c(Cc3ccccc3)n2c1 | / | / | / | . | / | .
Cc1nc2oc3c(NCc4ccccc4)ncnc3c2c2c1COC(C)(C)C2 | . | . | . | . | 27 | .
O=S(=O)(NCCc1ccccc1)c1ccc(Br)cc1 | . | 28 | . | . | . | .
COC(=O)CCC(=O)OC1(C)C(=O)C=C2C=C(C3CC3)OC=C2C1=O (stereo not drawn) | / | / | / | / | 26 | /
Cc1cc(C(C)(C)C)cc(S(=O)(=O)Nc2cccc(C(=O)O)c2)c1C | . | 30 | . | . | . | .
Cc1cc2c(c(=O)o1)[C@@]1(C(=O)N(C)c3ccccc31)C1=C(CC(C)(C)CC1=O)O2 | / | / | / | . | / | .
Cc1ccc(SCC(=O)OCC(=O)NCCc2ccccc2)cc1C | . | . | . | . | 30 | .
CCOC(=O)c1c(NC(=O)CSc2nnc(C)c(=O)[nH]2)sc(C)c1-c1ccc(C)cc1 | . | . | . | . | 29 | .
COc1ccc(/C=N/NC(=O)c2cc3c(OC)ccc(OC)c3[nH]2)cc1O | . | 29 | . | . | . | .
SMILES | PAFAH2 inh | PAFAH1B2 inh | PAFAH1B3 inh | ARFGAP1 inh | pPAFAH FP inh | ASAP1 GAP inh
CCCOc1cc(N)ccc1C(=O)OCCN(CC)CC | . | . | . | . | . | .
COc1ccc(NS(=O)(=O)c2ccc(NC(=O)Cc3cccs3)cc2)cc1 | . | . | . | . | 25.6 | .
O=C(COC(=O)C1CC1)Nc1ncc(C(F)(F)F)cc1Cl | . | . | . | . | . | .
COc1cc(/C=C/C(=O)OCC(=O)NC(=O)NC(C)(C)C)ccc1O | . | . | . | . | . | .
O=C(CSc1nc2ccccc2n1CCc1ccccc1)c1ccc(O)c(O)c1 | 55 | 28 | . | . | / | .
CSc1cccc(NC(=S)NN/C(=N/S(=O)(=O)c2ccccc2)N2CCCC2)c1 | / | / | / | . | / | .
C=CCNc1ccc2c(c1)OC[C@H](Cc1ccccc1)NS2(=O)=O | / | / | / | . | / | .
CCN(CC)c1ccc(C=Nc2ccc(C)cc2C)c(O)c1 | . | . | . | . | . | .
O=C1C=CC(=O)c2c(O)c(N3CCN(CCO)CC3)c(Cl)c(O)c21 | 41 | 28 | 50 | . | / | .
COc1ccc(-c2ccc3c(=O)cc(-c4ccsc4)oc3c2)cn1 | . | . | . | 36 | . | 26
CC(C)(C)NC(=O)NC(=O)CSc1ccc(S(=O)(=O)N2CCCCC2)cn1 | . | 27 | . | . | . | .
COc1ccc(CCn2c(C)cc(C(=O)COC(=O)c3ccc(NC(=O)CC#N)cc3)c2C)cc1 | . | . | . | / | . | /
CN(C)c1ccc(C=c2c3cc(O)ccc3n3c2cc(-c2ccccc2)[n+]3C)cc1 | . | . | . | . | / | .
COC(=O)C1=C(C)N(Cc2ccc(C(F)(F)F)cc2)C(=NCc2ccccc2)NC1c1ccc(C(F)(F)F)cc1 (stereo not drawn) | / | / | / | . | / | .
Cn1nccc1C(=O)Nc1ccn(C23CC4CC(CC(C4)C2)C3)n1 | . | 24.4 | . | . | . | .
C[C@H](c1ccccc1)N1C[C@@H](COCc2ccccc2)Oc2cccc(Oc3ccc(F)cc3)c2S1(=O)=O | / | / | / | . | / | .
CCC1(C)NC(=O)N(CC(=O)Nc2sc3c(c2C(=O)OC)CCCCC3)C1=O (stereo not drawn) | . | . | . | . | . | .
Cc1ccc(S(=O)(=O)Nc2ccc(S(=O)(=O)N3CCCC3)cc2)cc1 | . | . | . | . | . | .
CC(=O)OCC(=O)N1CCN(C(=O)C(=O)c2cccc(C(F)(F)F)c2)CC1 | / | / | / | . | / | .
O=C(Nc1ccc(F)cc1F)c1ccc2c(c1)OCCO2 | . | . | . | . | . | .
CC(C)(C)NC(=O)C1(C)CCC(=O)N1C1CC1 (stereo not drawn) | / | / | / | . | / | .
O=C1c2ccccc2/C(=C\c2ccc(Br)nc2)N1c1ccccc1 | / | / | / | . | / | .
O=C(C[C@@H]1C/C=C\C[C@@H](Cc2ccc(F)cc2)C(=O)OCCNC1=O)N[C@H](CO)Cc1ccccc1 | . | 27.1 | . | . | . | .
Cc1cccc(NS(=O)(=O)c2cccc(C(=O)NCCCN3CCCC3=O)c2)c1 | . | . | . | . | 27.8 | .
CC(=O)NC(Cc1c[nH]c2ccccc12)C(=O)OCC(=O)N1CCN(S(=O)(=O)c2ccc(Cl)cc2)CC1 (stereo not drawn) | . | 88.1 | . | . | / | .
CC(C)(C)OC(=O)NCCCCC1=CC2=CC(=O)C(C)(OC(=O)c3ccco3)C(=O)C2=CO1 (stereo not drawn) | / | / | / | / | 42.8 | /
CN1CCC2CC1c1cc(-c3ccc(C(F)(F)F)cc3)ccc12 (stereo not drawn) | . | . | . | . | / | .
Cc1cc2cc(C(c3nnnn3Cc3ccccc3)N3CCc4ccccc43)c(=O)[nH]c2cc1C (stereo not drawn) | . | . | . | . | . | .
COC(=O)CCCC1=CC2=CC(=O)C(C)(OC(=O)c3ccco3)C(=O)C2=CO1 (stereo not drawn) | / | / | / | / | 46.8 | /
CCn1cc([N+](=O)[O-])c(C(=O)Nc2ccn(Cc3ccccc3)n2)n1 | . | . | . | . | . | .
